# Data from PubChem BioAssay AID2522 (Broad Institute, 2010).
# Inconclusive results are not listed. Calls of active or inactive are those of the source.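 How the source made its calls: active means mean inhibition at 30 µM above 50% in every run; inconclusive means inhibition above 50% in some runs but not in others; inactive means inhibition at most 50% in every run.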
# Test system: human washed platelets, A23187-induced P-selectin, flow cytometry
# Assay: calcium ionophore platelet activation inhibition – cell-based, fluorescence, flow cytometry, platelets, selectivity assay (AID 2522)
# Details: at 30 µM, stronger effect = higher value
# Summary of the method: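 Material: platelets / Reagent: Ca2+ ionophore A23187 at 10 µM, 15 min stimulation / Doses: single compound dose of 30 µM / Timing: 20 min compound pre-incubation, 15 min A23187, 20 min staining / Measured by: flow cytometry with PE-labeled anti-P-selectin antibody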
compound,measurement,setting,value
C/C(=N/NC(=O)C1CCCC1)c1ccc(NC(=O)C(F)(F)F)cc1,inhibition,,6% (inactive)
same,inhibition,"measured here: inhibition, second run",1%
